In ChEMBL document CHEMBL1154098, “Synthesis, characterization and in vitro antimicrobial activity of novel 2-thioxo-4-thiazolidinones and 4,4'-bis(2-thioxo-4-thiazolidinone-3-yl)diphenylsulfones” (2009) one finds zone of inhibition, inhibition zone (IZ) and MIC data, which are given here for 12 compounds.

For experiment [1], the system named is Staphylococcus aureus. The experiment can be described thus: Antibacterial activity against Staphylococcus aureus NCTC 7447 at 1 mg/mL […] by agar diffusion assay. The experiment is classed as functional. Particulars: read-out: DIZ. In general terms: Agar diffusion results depend on both activity and mobility in agar.
Experiment [2] has as its system Serratia marcescens. The experiment can be described thus: Antibacterial activity against Serratia marcescens IMRU 70 at 1 mg/mL […] by agar diffusion assay. As to conditions: read-out: DIZ. It counts as functional.
The subject of experiment [3] is Proteus mirabilis. The experiment can be described thus: Antibacterial activity against Proteus mirabilis NCT 289 at 1 mg/mL […] by agar diffusion assay. As to conditions: read-out: DIZ. It counts as functional.
The subject of experiment [4] is Aspergillus ochraceus. As to the kind of experiment: Antifungal activity against Aspergillus ochraceus Wilhelm AUCC 230 at 1 mg/mL after 48 hrs by agar diffusion assay. It counts as functional. As to conditions: Wilhelm AUCC 230, 48 h, read-out: DIZ. In short, it runs like this:
(§1)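 Fungi were grown on Czapek's–Dox agar and assayed by agar diffusion. Test solution was 1 mg mL-1 in DMF, with DMF as negative control. After 48 h incubation, the inhibition zone diameter was measured in mm.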

For experiment [5], the system named is Penicillium chrysogenum. The experiment can be described thus: Antifungal activity against Penicillium chrysogenum Thom AUCC 530 at 1 mg/mL after 48 hrs by agar diffusion assay. It counts as functional. Particulars: Thom AUCC 530, 48 h, read-out: DIZ. In short, it runs like this:
as §1

The test system of experiment [6] is Bacillus cereus. The experiment can be described thus: Antibacterial activity against Bacillus cereus ATCC 14579 at 1 mg/mL […] by agar diffusion assay. It counts as functional. As to conditions: read-out: DIZ.
The subject of experiment [7] is Aspergillus ochraceus. As to the kind of experiment: Antifungal activity against Aspergillus ochraceus Wilhelm AUCC 230 at 30 ug/mL after 48 hrs by agar diffusion assay. It counts as functional, organism-based.
The test system of experiment [8] is Penicillium chrysogenum. As to the kind of experiment: Antifungal activity against Penicillium chrysogenum Thom AUCC 530 at 30 ug/mL after 48 hrs by agar diffusion assay. It counts as functional, organism-based. An outline of the steps: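 Agar-diffusion assay on Czapek's–Dox agar inoculated with the fungal culture. Test solutions were 1 mg mL-1 in DMF, with DMF as the negative control and Mycostatine (30 µg mL-1) as the reference drug. Plates were incubated for 48 h, and the inhibition zone diameter was measured in mm.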

Experiment [9] deals with Bacillus cereus. The experiment can be described thus: Antibacterial activity against Bacillus cereus ATCC 14579 after 24 hrs by agar diffusion assay. The experiment is classed as functional. Particulars: ATCC 14579, 24 h.
Experiment [10] concerns Penicillium chrysogenum. The experiment can be described thus: Antifungal activity against Penicillium chrysogenum Thom AUCC 530 after 48 hrs by agar diffusion assay. It counts as functional. Particulars: Thom AUCC 530, 48 h.
Experiment [11] relates to Staphylococcus aureus. As to the kind of experiment: Antibacterial activity against Staphylococcus aureus NCTC 7447 at 25 ug/mL […] by agar diffusion assay. It counts as functional. Particulars: read-out: DIZ.
Experiment [12] has as its system Serratia marcescens. The experiment can be described thus: Antibacterial activity against Serratia marcescens IMRU 70 at 25 ug/mL […] by agar diffusion assay. The experiment is classed as functional. Particulars: read-out: DIZ.
For experiment [13], the system named is Proteus mirabilis. The experiment can be described thus: Antibacterial activity against Proteus mirabilis NCT 289 at 25 ug/mL […] by agar diffusion assay. The experiment is classed as functional. As to conditions: read-out: DIZ.
Experiment [14] relates to Bacillus cereus. The experiment can be described thus: Antibacterial activity against Bacillus cereus ATCC 14579 at 25 ug/mL […] by agar diffusion assay. It counts as functional. Particulars: read-out: DIZ.
For experiment [15], the system named is Aspergillus ochraceus. The experiment can be described thus: Antifungal activity against Aspergillus ochraceus Wilhelm AUCC 230 at 25 ug/mL after 24 hrs by agar diffusion assay. As to conditions: Wilhelm AUCC 230, 24 h, read-out: DIZ. The experiment is classed as functional.
The subject of experiment [16] is Penicillium chrysogenum. As to the kind of experiment: Antifungal activity against Penicillium chrysogenum Thom AUCC 530 at 25 ug/mL after 24 hrs by agar diffusion assay. The experiment is classed as functional. As to conditions: Thom AUCC 530, 24 h, read-out: DIZ.

As for `COc1ccc(/C=C2\SC(=S)N(c3ccc(S(=O)(=O)c4ccc(N5C(=O)/C(=C/c6ccc(OC)cc6)SC5=S)cc4)cc3)C2=O)cc1`, the zone of inhibition at 1000 µg/mL came to 17 mm with Staphylococcus aureus [1]; 13 mm in the experiment on Serratia marcescens [2]; 25 mm with Proteus mirabilis [3]; 11 mm with Aspergillus ochraceus [4]; 11 mm in the experiment with Penicillium chrysogenum [5]; 16 mm in the experiment on Bacillus cereus [6].

For NYSTATIN, the inhibition zone (IZ) came out at 40 mm with Aspergillus ochraceus [7] and 43 mm with Penicillium chrysogenum [8].

As to `CCO/C=C1/SC(=S)N(c2ccc(S(N)(=O)=O)cc2)C1=O`, the zone of inhibition at 1000 µg/mL was 25 mm in the experiment on Staphylococcus aureus [1]; 23 mm in the experiment on Serratia marcescens [2]; 23 mm in the experiment with Proteus mirabilis [3]; 12 mm in the experiment on Aspergillus ochraceus [4]; 18 mm with Penicillium chrysogenum [5]; 12 mm with Bacillus cereus [6].

For the compound `COc1ccc(/C=C2/SC(=S)N(c3ccc(S(N)(=O)=O)cc3)C2=O)cc1`, the zone of inhibition at 1000 µg/mL was determined as 27 mm with Staphylococcus aureus [1]; 15 mm in the experiment on Serratia marcescens [2]; 19 mm with Proteus mirabilis [3]; 19 mm with Aspergillus ochraceus [4]; 17 mm in the experiment with Penicillium chrysogenum [5]; 10 mm in the experiment with Bacillus cereus [6].

As usually defined, the MIC is the least concentration at which growth counts as inhibited. Higher therefore signals a need for much substance. With `NS(=O)(=O)c1ccc(N2C(=O)/C(=C\c3ccc(/C=C4/SC(=S)N(c5ccc(S(N)(=O)=O)cc5)C4=O)cc3)SC2=S)cc1`, the zone of inhibition at 1000 µg/mL is 13 mm in the experiment with Staphylococcus aureus [1]; 19 mm in the experiment on Serratia marcescens [2]; 22 mm in the experiment on Proteus mirabilis [3]; 16 mm in the experiment with Aspergillus ochraceus [4]; 15 mm in the experiment on Penicillium chrysogenum [5]; 33 mm in the experiment on Bacillus cereus [6]. For the same compound, the MIC against Bacillus cereus [9] was under 50 µg/mL.

`O=C1CSC(=S)N1c1ccc(S(=O)(=O)c2ccc(N3C(=O)CSC3=S)cc2)cc1`: the zone of inhibition at 1000 µg/mL with Staphylococcus aureus [1] worked out at 15 mm; with Serratia marcescens [2], 10 mm; in the experiment on Proteus mirabilis [3], 24 mm; in the experiment on Aspergillus ochraceus [4], 26 mm; with Penicillium chrysogenum [5], 12 mm; with Bacillus cereus [6], 13 mm.

Regarding `Cc1ccc(/C=C2/SC(=S)N(c3ccc(S(N)(=O)=O)cc3)C2=O)cc1`, the zone of inhibition at 1000 µg/mL turned out to be 14 mm in the experiment on Staphylococcus aureus [1]; 18 mm with Serratia marcescens [2]; 17 mm in the experiment with Proteus mirabilis [3]; 14 mm with Aspergillus ochraceus [4]; 10 mm with Penicillium chrysogenum [5]; 34 mm with Bacillus cereus [6]. In addition, the MIC against Bacillus cereus [9] is under 50 µg/mL.

Consider `NS(=O)(=O)c1ccc(N2C(=O)CSC2=S)cc1`, for which the zone of inhibition at 1000 µg/mL in the experiment on Staphylococcus aureus [1] was 28 mm; in the experiment on Serratia marcescens [2], 20 mm; in the experiment with Proteus mirabilis [3], 24 mm; in the experiment with Aspergillus ochraceus [4], 18 mm; in the experiment on Penicillium chrysogenum [5], 16 mm; with Bacillus cereus [6], 13 mm.

Regarding `O=C1CSC(=S)N1c1ccc(S(=O)(=O)Nc2ncccn2)cc1`, the zone of inhibition at 1000 µg/mL with Staphylococcus aureus [1] worked out at 18 mm; with Serratia marcescens [2] it was 22 mm; in the experiment with Proteus mirabilis [3], 19 mm; with Aspergillus ochraceus [4], 15 mm; in the experiment on Penicillium chrysogenum [5], 35 mm; in the experiment on Bacillus cereus [6] it was 16 mm. The compound further showed an MIC with Penicillium chrysogenum [10] of under 50 µg/mL.

As to `N#CC(C#N)=C1SC(=S)N(c2ccc(S(N)(=O)=O)cc2)C1=O`, the zone of inhibition at 1000 µg/mL in the experiment on Staphylococcus aureus [1] came out at 15 mm; in the experiment with Serratia marcescens [2], 24 mm; in the experiment with Proteus mirabilis [3], 18 mm; with Aspergillus ochraceus [4], 14 mm; with Penicillium chrysogenum [5] it was 14 mm; in the experiment on Bacillus cereus [6], 32 mm. The MIC in the experiment with Bacillus cereus [9] is under 50 µg/mL.

Take `CN(C)/C=N/S(=O)(=O)c1ccc(N2C(=O)/C(=C\N(C)C)SC2=S)cc1`: the zone of inhibition at 1000 µg/mL with Staphylococcus aureus [1] was 16 mm; with Serratia marcescens [2], 12 mm; in the experiment on Proteus mirabilis [3], 20 mm; in the experiment on Aspergillus ochraceus [4] it was 16 mm; with Penicillium chrysogenum [5], 16 mm; in the experiment with Bacillus cereus [6] it was 15 mm.

On to `CC1(C)S[C@@H]2[C@H](NC(=O)[C@H](N)c3ccccc3)C(=O)N2[C@H]1C(=O)O` [AMPICILLIN], for which the zone of inhibition at 25 µg/mL in the experiment on Staphylococcus aureus [11] turned out to be 40 mm; with Serratia marcescens [12], 40 mm; in the experiment with Proteus mirabilis [13], 40 mm; in the experiment on Bacillus cereus [14], 43 mm; with Aspergillus ochraceus [15] it was 10 mm; in the experiment with Penicillium chrysogenum [16] it was 16 mm.
